Data set [1] can be described thus: Radiation stability assessed as compound decomposition at 100 uM after exposing to 6.0 Gy/min X-ray irradiation aqueous solution containing 2-methyl-2-propanol under hypoxic conditions by HPLC. Type of data set: physicochemical. The conditions noted are these: buffer.
Data set [2] is described as follows: Radiation stability assessed as 5-fluorodeoxyuridine formation at 100 uM after exposing to 6.0 Gy/min X-ray irradiation aqueous solution containing 2-methyl-2-propanol under hypoxic conditions by HPLC. Type of data set: physicochemical. Conditions: buffer.
Data set [3] is described as follows: Radiation stability assessed as 5-fluorodeoxyuridine formation at 100 uM after exposing to 6.0 Gy/min X-ray irradiation aqueous solution containing 2-methyl-2-propanol under aerobic conditions by HPLC. Format: physicochemical. Conditions: buffer.
Data set [4] can be described thus: Radiation stability assessed as compound decomposition at 100 uM after exposing to 6.0 Gy/min X-ray irradiation aqueous solution containing 2-methyl-2-propanol under aerobic conditions by HPLC. Format: physicochemical. The conditions noted are these: buffer.
Data set [5] concerns A549. The experiment in a line: Cytotoxicity against human A549 cells exposed to 1 uM compound pre-irradiated 30 to 120 Gy/min X-ray irradiation measured after 72 hrs under aerobic conditions by microplate reader method. Type of data set: functional, cell-based. Put shortly: (§1)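 Compound dissolved in DMEM and X-irradiated (6.0 Gy/min) in a sealed glass ampoule at ambient temperature, under hypoxic or aerobic conditions. A549 cells were seeded at 1500 cells/well and grown 24 h at 37 °C aerobically, then incubated with the irradiated solution aerobically for 72 h. Viability read by WST-8 (CCK-8). Mean ± S.D., n = 6.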

Data set [6] relates to A549. The experiment in a line: Cytotoxicity against human A549 cells incubated with 125 uM compound for 12 hrs followed by pre-irradiated 30 to 6 Gy/min X-ray irradiation measured after 72 hrs under hypoxic conditions by microplate reader method. Type of data set: functional, cell-based. An outline of the steps: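 A549 cells seeded at 1500 cells/well and held 6 h at 37 °C under hypoxia (<0.3% O2). Compound added, then 12 h hypoxic incubation at 37 °C. Plates kept hypoxic and X-irradiated at 6 Gy, then incubated 72 h aerobically. Viability read by WST-8 (CCK-8). Mean ± S.D., n = 9.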

The subject of data set [7] is A549. The experiment in a line: Cytotoxicity against human A549 cells after 72 hrs by microplate reader method. Type of data set: functional, cell-based. Conditions: A549, 72 h. Put shortly: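 A549 cells grown in DMEM with 10% FBS and 1% streptomycin/penicillin, seeded at 1500 cells/well, cultured 24 h at 37 °C in 5% CO2/95% air. Exposed to a concentration series under aerobic conditions for 72 h. Viability read by WST-8 (CCK-8) after 30 min at 37 °C; IC50 estimated from viability curves.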

The subject of data set [8] is A549. The experiment in a line: Cytotoxicity against human A549 cells exposed to 1 uM compound pre-irradiated 30 to 120 Gy/min X-ray irradiation measured after 72 hrs under hypoxic conditions by microplate reader method. Type of data set: functional, cell-based. An outline of the steps: as §1

The values that follow come from ChEMBL document CHEMBL2069254, “Synthesis and one-electron reduction characteristics of radiation-activated prodrugs possessing two 5-fluorodeoxyuridine units” (Bioorg Med Chem, 2012).

SMILES strings stand for the structures. pIC50: −log10 of the molar value. The source made the active and inactive calls. The rule behind the calls is not given here.

In general, pIC50 refers to the negative decadic logarithm of the IC50, by convention in mol/L. Read a high pIC50 as a small IC50.

Turning to `O=c1c(F)cn([C@H]2C[C@H](O)[C@@H](CO)O2)c(=O)n1CCCn1c(=O)c(F)cn([C@H]2C[C@H](O)[C@@H](CO)O2)c1=O`, the Drug degradation is 148.8 nmol/J in data set [1] and 140.3 nmol/J in data set [4]. The values for the Drug metabolism in data set [2] and in data set [3] were under 1 nmol/J and 1.4 nmol/J, respectively.
`O=C(Cn1c(=O)c(F)cn([C@H]2C[C@H](O)[C@@H](CO)O2)c1=O)Cn1c(=O)c(F)cn([C@H]2C[C@H](O)[C@@H](CO)O2)c1=O`: the outcome in the data set on A549 [5] and with A549 [6] was inactive. Further, the Drug degradation in data set [1] stood at 319.1 nmol/J; in data set [4] it was 173.6 nmol/J. In addition, the Drug metabolism in data set [2] was determined as 125.9 nmol/J; in data set [3] it was 14.5 nmol/J. In the data set on A549 [7], this compound gave a pIC50 of 5.33. Besides, the outcome in the data set with A549 [8] was Active.
Take `CC(=O)Cn1c(=O)c(F)cn([C@H]2C[C@H](O)[C@@H](CO)O2)c1=O`: the Drug degradation in data set [1] is 312.5 nmol/J. For the same compound, the Drug metabolism in data set [2] came to 50.9 nmol/J.
As to `CC(C(=O)C(C)n1c(=O)c(F)cn([C@H]2C[C@H](O)[C@@H](CO)O2)c1=O)n1c(=O)c(F)cn([C@H]2C[C@H](O)[C@@H](CO)O2)c1=O` (stereo not given in full), the Drug degradation in data set [1] was found to be 291 nmol/J; in data set [4], 177.2 nmol/J. Also, the Drug metabolism in data set [2] turned out to be 115.3 nmol/J; in data set [3], 26.2 nmol/J. For the same compound, in the data set on A549 [7], the negative-log IC50 (pIC50) was 5.98.
Regarding `O=c1[nH]c(=O)n([C@H]2C[C@H](O)[C@@H](CO)O2)cc1F` [FLOXURIDINE], the pIC50 in the data set with A549 [7] was 7.91.
